For orientation: ΔTm means the change in melting temperature against a reference sample. Broadly, the LC50 is the concentration lethal to half of the exposed cells or organisms. Lower therefore signals greater toxicity. Broadly, the TGI is the concentration giving total growth inhibition. As a reminder, the GI50 is the concentration that inhibits growth by half.

The species entered for assay [1] is Bos taurus. The assay is described as follows: Thermal denaturation measured for calf thymus DNA after incubation at 37 degree at 0h. Put shortly:
(§1)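 Calf thymus DNA (100 µM in phosphate) with ligand at 20 µM final, a 1:5 ligand/DNA molar ratio, added from concentrated MeOH solution. Buffer was 10 mM sodium phosphate with 1 mM EDTA, pH 7.00. Samples were incubated at 37 °C for 0 or 18 h, then heated at 1 °C/min over 40-90 °C with A260 monitored. Tm was taken from the d(A260)/dT maxima, and ∆Tm given relative to DNA alone.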

The species named for assay [2] is Bos taurus. The assay is described as follows: Thermal denaturation measured for calf thymus DNA after incubation at 37 degree at 18 h. Put shortly: as §1
The subject of assay [3] is CNS carcinoma cell. The assay is described as follows: Drug concentration causing 50% lethality against human cancer line of CNS. Format: functional. Put shortly:
(§2)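 Sixty-line human tumour panel screen: at least five concentrations at 10-fold dilutions, 48 h continuous exposure, growth read by sulforhodamine B protein stain. LC50 is the molar concentration giving 50% cell death (-50% growth) relative to control, as log LC50. Each cancer-type value is the average of 6-8 different cell lines.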

In assay [4] the test system is Panel leukemia (Carcinoma cell lines). Kind of assay: Drug concentration causing 50% lethality against human cancer line leukemia. Format: functional. As to conditions: read-out: Log LC50 (the source's name) (converted). Put shortly:
as §2

In assay [5] the test system is Breast carcinoma cell. Kind of assay: Drug concentration causing 50% lethality against breast human cancer line. Format: functional. In outline: as §2
Assay [6] relates to Melanoma cell. The assay is described as follows: Drug concentration causing 50% lethality against human cancer line melanoma. Format: functional. As to conditions: read-out: Log LC50 (the source's name) (converted). In outline: as §2
Assay [7] concerns Prostatic carcinoma cell. The assay is described as follows: Drug concentration causing 50% lethality against prostate human cancer line. The format is functional. To be noted: read-out: Log LC50 (the source's name) (converted). Put shortly:
as §2

In assay [8] the test system is Ovarian carcinoma cell. The assay is described as follows: Drug concentration causing 50% lethality against ovarian human cancer line. The format is functional. To be noted: read-out: Log LC50 (the source's name) (converted). Put shortly: as §2
Assay [9] has as its system Tumor Cell line. Kind of assay: In vitro cytotoxicity of drug concentration causing 50% cell death. The format is functional, Homo sapiens. As to conditions: read-out: Log LC50 (the source's name) (converted). In outline: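 Compound tested against sixty human tumour lines from nine cancer types, each line at at least five concentrations at 10-fold dilutions, 48 h continuous exposure, sulforhodamine B protein read-out. LC50 is the concentration causing 50% cell death (-50% growth) versus control. The value is the mean graph midpoint of log LC50 over all lines.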

The subject of assay [10] is Tumor Cell line. Kind of assay: In vitro cytotoxicity of drug concentration causing total cell growth inhibition. As to conditions: read-out: Log TGI (converted). Format: functional, Homo sapiens. Put shortly:
(§3)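 Sixty human tumor cell lines covering nine cancer types. Continuous drug exposure for 48 h, with growth or viability read by sulforhodamine B protein assay. Dose-response curves were run at a minimum of five concentrations at 10-fold dilutions. GI50 (50% growth inhibition) and TGI (0% growth) were calculated relative to control and reported as log mean graph midpoints across all cell lines.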

Assay [11] is filed under the species Homo sapiens. The assay is described as follows: Drug concentration causing 50% lethality against human cancer line nonsmall-cell lung. As to conditions: read-out: Log LC50 (the source's name) (converted). Format: functional. Put shortly: as §2
In assay [12] the test system is Renal cancer cell line. Kind of assay: Drug concentration causing 50% lethality against renal human cancer line. Format: functional. To be noted: read-out: Log LC50 (the source's name) (converted). In outline:
as §2

Assay [13] relates to Tumor Cell line. Kind of assay: In-vitro cytotoxicity of Drug molar concentration causing 50% cell growth inhibition against Human tumor cell lines. The format is functional. Put shortly:
as §3

Assay [14] deals with Colon carcinoma cell. The assay is described as follows: Drug concentration causing 50% lethality against human cancer line of colon. Format: functional. Put shortly: as §2
The mark [15] stands for this setting: Homo sapiens, Ovarian carcinoma cell.
Setting [16] is: Homo sapiens, Renal cancer cell line.

Values joined by “and” are separate entries in the source; they are usually repeats but may differ in a detail not shown here. Identical values can stand only once.

As for `COc1cc2c(cc1OCCCOc1cc3c(cc1OC)C(=O)N1CCC[C@H]1C=N3)N=C[C@@H]1CCCN1C2=O`, in assay [1], the thermal shift (ΔTm) was 10.2 °C.
On to `COc1cc2c(cc1OCCCCOc1cc3c(cc1OC)C(=O)N1CCC[C@H]1C(=O)N3)N=C[C@@H]1CCCN1C2=O`, for which the ΔTm in assay [1] worked out at 5 °C; in assay [2], 8.5 °C. Also, the LC50 in [3] was 45.7 µM; in assay [5], 53.7 µM. The CC50 in assay [4] was 24.4 µM; in [6] (Homo sapiens, Melanoma cell), 41.7 µM; in assay [7], 67.6 µM; in assay [8] (setting [15]), 58.9 µM; in assay [9] (Homo sapiens, Tumor Cell line), 50.1 µM; in assay [11] (Homo sapiens), 58.9 µM. For the same molecule, the CC50 in [12] (setting [16]) was 55 µM. In addition, in [10] (Homo sapiens, Tumor Cell line), the TGI is 20.4 µM. Further, the GI50 in assay [13] (Homo sapiens, Tumor Cell line) was 7.24 µM. Moreover, in assay [14], the LC50 (50% lethal concentration) was 57.5 µM.
On to `COc1cc2c(cc1OCCCCCOc1cc3c(cc1OC)C(=O)N1CCC[C@H]1C(=O)N3)N=C[C@@H]1CCCN1C2=O`, for which the results for the thermal shift (ΔTm) in assay [1] and in [2] were 14 °C and 17 °C, respectively. For the same molecule, the CC50 was 10 µM and 3.31 µM in assay [6]; over 100 µM in assay [7]; 87.1 µM in assay [8] (setting [15]); 60.3 µM in assay [8]; 44.7 µM in [9] (Homo sapiens, Tumor Cell line); 27.5 µM in assay [9]. Besides, the CC50 in assay [11] (Homo sapiens) is 58.9 µM; in assay [11] it was 79.4 µM; in [12] (setting [16]), 51.3 µM; in assay [12], 44.7 µM. Further, the TGI is 2.24 µM in assay [10] (Homo sapiens, Tumor Cell line) and 1.12 µM in [10]. The GI50 in [13] was 0.12 µM; in assay [13] (Homo sapiens, Tumor Cell line), 0.115 µM.
As for `COc1cc2c(cc1O)N=C[C@@H]1CCCN1C2=O`, the ΔTm worked out at 0.3 °C in assay [1] and 0.7 °C in [2].
As to `COc1cc2c(cc1OCCCOc1cc3c(cc1OC)C(=O)N1CCC[C@H]1C(=O)N3)N=C[C@@H]1CCCN1C2=O`, the ΔTm in assay [1] amounted to 6.5 °C; in assay [2] it was 7 °C. Further, the CC50 in assay [4] is 33.1 µM; in assay [6] (Homo sapiens, Melanoma cell), 83.2 µM; in assay [7], over 100 µM; in assay [8] (setting [15]) it was 95.5 µM; in assay [9] (Homo sapiens, Tumor Cell line) it was 83.2 µM; in assay [11] (Homo sapiens), over 100 µM. Further, in assay [12] (setting [16]), the CC50 was 91.2 µM. Besides, the concentration for total growth inhibition (TGI) in [10] (Homo sapiens, Tumor Cell line) was 42.7 µM. Halving of growth in assay [13] (Homo sapiens, Tumor Cell line) (GI50) required 13.2 µM.
